Experimental data from ChEMBL document CHEMBL1123579, “Synthesis and evaluation of mono-, di-, and trifluoroethenyl-GABA derivatives as GABA-T inhibitors” (J Med Chem, 1987).

How the values were obtained:
[1] = Dissociation constant pKa was reported.; assay type: physicochemical
Mus musculus [2] = assay: In vivo brain GABA-T activity was measured in mice 6 hour after intraperitoneal administration at a dose of 1.9 mM / kg.; assay type: functional
Outline: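 Male Swiss Albino mice (20–25 g) received drug ip as aqueous solution and were decapitated 6 h later. Half-brain was frozen, then homogenized in 9 volumes of 10 mM KH2PO4 pH 6.8 with 0.1 mM pyridoxal phosphate, 1 mM EDTA, 0.1 mM glutathione, 0.13% Triton X-100 and 20% glycerol for GABA-T activity. Mean ± SEM, n = 5; control n = 15; Student's t test.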

Mus musculus [3] = assay: Brain GABA level was measured in mice 6 hour after intraperitoneal administration at a dose of 1.9 mM/ kg.; assay type: functional
Outline: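 Male Swiss Albino mice (20–25 g), housed five per cage with free food and water on a 12-h light cycle, received drug ip as aqueous solution and were decapitated 6 h later. Half-brain homogenized in 10 mL 0.2 N HClO4, and supernatant GABA measured on an automatic amino acid analyzer. Mean ± SEM of five animals; control n = 15 pooled across days; Student's t test.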

Mus musculus [4] = assay: In vivo brain GABA-T activity was measured in mice 6 hour after intraperitoneal administration at a dose of 3.8 mM / kg.; assay type: functional
Outline: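 Male Swiss Albino mice (20–25 g) got an ip aqueous dose and were decapitated 6 h later. Brains were split sagittally and frozen. Half-brain was homogenized in 9 volumes of 10 mM KH2PO4 pH 6.8 with 0.1 mM pyridoxal phosphate, 1 mM EDTA, 0.1 mM glutathione, 0.13% Triton X-100 and 20% glycerol for GABA-T activity. Values are mean ± SEM, n = 5 (controls 15); Student's t test.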

Mus musculus [5] = assay: Brain GABA level was measured in mice 6 hour after intraperitoneal administration at a dose of 3.8 mM/ kg.; assay type: functional
Outline: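 Male Swiss Albino mice (20–25 g), housed five per cage under a 12-h light-dark cycle, were given drug ip as an aqueous solution. They were decapitated 6 h later and brains split sagittally and frozen. Half-brain was homogenized in 10 mL 0.2 N HClO4, and supernatant GABA was measured by automatic amino acid analyzer. Values are mean ± SEM of five animals (controls: 15, different days); Student's t test.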

pKa [1]	Compound	Activity (Mus musculus [2]) [mM/h]	Activity (Mus musculus [3]) [µM/g]	Activity (Mus musculus [4]) [mM/h]	Activity (Mus musculus [5]) [µM/g]
8.2	C#CC(N)CCC(=O)O (stereo unspecified)				
9.5	C=CC(N)CCC(=O)O (stereo unspecified) [VIGABATRIN]	29.3	9.1		

Continued, molecule first:

Compound	pKa [1]	Activity (Mus musculus [2]) [mM/h]	Activity (Mus musculus [3]) [µM/g]	Activity (Mus musculus [4]) [mM/h]	Activity (Mus musculus [5]) [µM/g]
C=C(F)C(N)CCC(=O)O (stereo unspecified)	8.32	59.7	3.6		
NC(/C=C\F)CCC(=O)O (stereo unspecified)	9.35	38.3	9.8		
NC(C=C(F)F)CCC(=O)O (stereo unspecified)	9.32	42.4	2.8		
NC(CCC(=O)O)C(F)=C(F)F (stereo unspecified)	7.87			69.4	2.7
